Read-outs that look alike come from different tables or passages of the source.
Columns and labels:
HCVcc-Luc = experiment: Time-of-addition assay, HCVcc-Luc on Huh7.5.1 cells; type: cell-based, Hepatitis C virus; details: 2 μM for 3 h, added at indicated time points
Outline: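 Huh7.5.1 cells inoculated with HCVcc-Luc at 37 °C for 3 h. At set time points, test compound at 2 μM (or DMSO) added for 3 h, then removed. Cells kept a further 48 h at 37 °C before luciferase readout. Mean of n = 3 with s.d.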

HCVpp = HCVpp infection of primary human hepatocytes; type: cell-based, Hepatitis C virus; details: pretreatment of PHHs at non-cytotoxic concentrations
[1] = Human liver microsomal stability assay; type: in vitro ADME; details: both, human liver microsomes, pH 7.4
[2] = test system: HCV replicon cell line 2-3(+); experiment: HCV replicon cell line 2-3; type: cell-based, Hepatitis C virus (Genotype 1b); details: 20 nM, 24, 48 or 72 hours, replicon cells
CHIKVpp = CHIKVpp infection of Huh7.5.1 cells, luciferase assay; type: cell-based, Chikungunya virus; details: Huh7.5.1, Roc-A 10 nM, Fig. S3F
PHB-CRaf interaction = PHB-CRaf interaction (Homo sapiens, UniProt P35232+Q99623); experiment: Co-IP of Flag-CRaf and V5-tagged PHB1 & 2 in 293T cells; type: cell-based; details: 20 nM
Outline: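 Flag-CRaf and V5-tagged PHB1 and PHB2 co-expressed in 293T cells by co-transfection. Cells left untreated or exposed to test compound at 20 nM, then immunoprecipitated with anti-Flag antibody. Co-precipitated PHB1/PHB2 and CRaf detected by immunoblotting.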

cell surface PHB1 and 2 = cell surface PHB1 and 2 (Homo sapiens, UniProt P35232+Q99623); experiment: Cell surface biotinylation assay, Huh7.5.1 cells; type: cell-based; details: 20 nM
PHB1, PHB2, CRaf, Ras = PHB1, PHB2, CRaf, Ras (Homo sapiens, UniProt P35232+Q99623); experiment: Western blotting of cellular PHB1, PHB2, CRaf and Ras in Huh7.5.1 cells; type: cell-based; details: 20 nM, 1, 2 and 3 days
[3] = test system: JFH-1 genotype 2a infectious virus (HCVcc); details: for HCVcc infection / HCV entry inhibition (in words) / TI (CC50/EC50) / EC50: Huh7.5.1
Huh7.5.1 cells = experiment: Cytotoxicity; type: cell-based, human
[4] = compounds incubated with cells for a total of 3 h
[5] = compounds incubated with cells for a total of 48 h

Sequence of PHB1, PHB2, CRaf, Ras (P35232 2-272 limits assumed): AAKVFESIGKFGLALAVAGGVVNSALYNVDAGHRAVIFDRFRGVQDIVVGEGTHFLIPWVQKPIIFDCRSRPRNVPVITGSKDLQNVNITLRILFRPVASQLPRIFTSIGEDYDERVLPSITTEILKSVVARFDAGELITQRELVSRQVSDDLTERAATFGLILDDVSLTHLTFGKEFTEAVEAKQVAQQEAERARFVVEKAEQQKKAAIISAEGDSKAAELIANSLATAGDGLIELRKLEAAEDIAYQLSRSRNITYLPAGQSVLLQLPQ
Sequence of PHB1, PHB2, CRaf, Ras (Q99623 2-299 limits assumed): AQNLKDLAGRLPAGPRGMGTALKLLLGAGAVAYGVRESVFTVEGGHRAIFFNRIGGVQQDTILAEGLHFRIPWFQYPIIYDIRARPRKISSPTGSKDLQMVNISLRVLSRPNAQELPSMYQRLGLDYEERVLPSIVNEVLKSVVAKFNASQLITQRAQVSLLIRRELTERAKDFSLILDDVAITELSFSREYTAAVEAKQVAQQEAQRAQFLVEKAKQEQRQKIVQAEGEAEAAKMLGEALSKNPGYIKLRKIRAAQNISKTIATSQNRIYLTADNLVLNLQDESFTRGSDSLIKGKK
Sequence of PHB-CRaf interaction (P35232 whole entry): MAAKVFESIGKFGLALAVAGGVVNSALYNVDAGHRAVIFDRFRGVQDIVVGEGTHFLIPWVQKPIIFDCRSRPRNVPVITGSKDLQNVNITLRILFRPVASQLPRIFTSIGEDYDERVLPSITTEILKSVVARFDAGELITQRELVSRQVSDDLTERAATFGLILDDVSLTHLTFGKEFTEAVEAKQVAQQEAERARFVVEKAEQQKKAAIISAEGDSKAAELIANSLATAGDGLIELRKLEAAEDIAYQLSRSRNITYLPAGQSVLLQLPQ
Sequence of PHB-CRaf interaction (Q99623 whole entry): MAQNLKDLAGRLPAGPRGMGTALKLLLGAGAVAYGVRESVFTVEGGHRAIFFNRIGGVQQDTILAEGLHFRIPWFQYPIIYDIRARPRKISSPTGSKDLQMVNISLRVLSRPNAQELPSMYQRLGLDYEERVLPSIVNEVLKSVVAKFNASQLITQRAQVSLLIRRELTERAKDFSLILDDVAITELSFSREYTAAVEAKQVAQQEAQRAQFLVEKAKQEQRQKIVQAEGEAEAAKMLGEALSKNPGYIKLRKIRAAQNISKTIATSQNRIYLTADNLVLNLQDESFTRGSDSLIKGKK

Molecule	HCVcc infection / HCV entry inhibition (in words) [3]	CC50 (Huh7.5.1 cells; [4]) [nM]	TI (CC50/EC50) ([3]; 3 h incubation)	EC50 [3, 4] [nM]	further results
CONC(=O)[C@H]1[C@@H](O)[C@@]2(O)c3c(OC)cc(OC)cc3O[C@@]2(c2ccc(OC)cc2)[C@@H]1c1ccccc1 [Compound E2, (-)-NH hydroxamate]					anti-HCV activity by time of addition (HCVcc-Luc): appeared to inhibit HCV no matter when added
COc1ccc([C@@]23Oc4cc(OC)cc(OC)c4[C@]2(O)[C@H](O)[C@H](C(=O)N(C)C)[C@H]3c2ccccc2)cc1 [Roc-A, rocaglamide A]	significantly reduced				HCVpp entry (in words) (HCVpp): suppressed HCVpp entry; half-life at 1 µM [1]: 37 min; HCV RNA replication or protein translation [2]: did not inhibit HCV RNA replication or protein translation; CHIKVpp infection (CHIKVpp): significantly reduced; PHB-CRaf interaction (PHB-CRaf interaction): disrupted the PHB-CRaf interaction; cell surface expression of PHB1 and 2 (cell surface PHB1 and 2): decreased the cell surface expression of PHB1 and 2; PHB1, 2, Ras and CRaf total protein level (PHB1, PHB2, CRaf, Ras): decreased PHB1, 2, Ras, and CRaf at the total protein level
(+)-aglaroxin C		100000	5a	20000	
(+)-rocaglamide [(+) Roc-A]		300000		> 200000	
(-)-aglaroxin C [(−)-Aglaroxin C]	active enantiomer for HCV viral entry inhibition	12000	60a	200	
(-)-rocaglamide [(−) Roc-A]	stronger inhibition on HCV entry than the (+) enantiomer	50000	50	1000	CC50 (Huh7.5.1 cells; [5]): 300 nM; TI (CC50/EC50) ([3]; 48 h incubation): 75; EC50 [3, 5]: 4 nM
(±)-aglaroxin C [(±) Aglaroxin C (C10)]		10000	100	100	CC50 (Huh7.5.1 cells; [5]): 20 nM; anti-HCV activity by time of addition (HCVcc-Luc): maximal anti-HCV activity when added together with the virus but lost its activity when added 3 h after the infection was initiated; TI (CC50/EC50) ([3]; 48 h incubation): 500; half-maximum effective concentrations (EC50), in words ([3]; JFH-1 genotype 2a infectious virus in cell culture): picomolar; EC50 [3, 5]: 0.04 nM

Source: paper PMC4740292 (EBioMedicine, 2015)
